Assays:
[1] = target: T1, Sodium channel protein type 10 subunit alpha (Homo sapiens, UniProt Q9Y5Y9); assay: Inhibition of human recombinant Nav1.8 channel expressed in HEK293 cells by whole cell voltage clamp technique; type: cell-based
Summary of the method: (§1)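 HEK293 cells stably expressing recombinant human sodium channels, grown in high-glucose DMEM, 10% FBS, 2 mM sodium pyruvate, G418. Whole-cell voltage clamp; pipettes 0.8–2.5 MΩ; internal (mM) 135 CsF, 10 CsCl, 5 EGTA, 5 NaCl, 10 HEPES, pH 7.3 with CsOH. Holding pre-pulse set at midpoint of steady-state inactivation for each subtype.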

[2] = target: T1, Sodium channel protein type 10 subunit alpha; assay: Inhibition of human recombinant Nav1.8 channel expressed in HEK293 cells at 0.3 uM by whole cell voltage clamp technique; type: cell-based; summary of the method: as §1
[3] = target: T1, Sodium channel protein type 10 subunit alpha; assay: Inhibition of human recombinant Nav1.8 channel expressed in HEK293 cells at 0.1 uM by whole cell voltage clamp technique; type: cell-based; summary of the method: as §1
[4] = target: Sodium channel protein type 10 subunit alpha (Mus musculus, UniProt Q6QIY3); assay: Inhibition of mouse recombinant Nav1.8 channel expressed in HEK293 cells by isotopic efflux assay; type: cell-based
[5] = target: Sodium channel protein type 10 subunit alpha (Rattus norvegicus) (UniProt Q62968); assay: Blockade of Nav1.8 channel in rat dorsal root ganglion neurons assessed as inhibition of TTX-R current at 0.3 uM by whole cell patch clamp technique; type: tissue-based
Summary of the method: (§2)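 Whole-cell voltage clamp of TTX-resistant currents in dissociated rat DRG neurons. Pipette (mM): CsF 135, NaCl 5, CsCl 10, EGTA 5, HEPES 10, pH 7.2. Bath (mM): NaCl 22, choline Cl 110, CaCl2 1.8, MgCl2 0.8, HEPES 10, glucose 5, pH 7.4. Inactivated-state protocol with pre-pulse at V1/2 (−40 mV). Mean ± SEM of two to six determinations.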

[6] = Plasma clearance in Sprague-Dawley rat at 10 mg/kg; type: ADME, organism-based; design: dose 10 mg/kg
Summary of the method: (§3)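 Rat pharmacokinetics after administration at 10 mg/kg in 10% DMSO/PEG400.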

Rattus norvegicus [7] = assay: Analgesic activity in po dosed Sprague-Dawley rat by edge test; type: functional
Summary of the method: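 Balance test: rats placed on 0.5-cm-thick edges of a 40 × 40 × 36 cm plexiglass box, must pull up onto the edge and avoid falling; cut-off 2 min. Groups of at least six rats.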

[8] = target: Sodium channel protein type 2 subunit alpha (Homo sapiens, UniProt Q99250); assay: Inhibition of human recombinant Nav1.2 channel expressed in HEK293 cells by whole cell voltage clamp technique; type: cell-based
Chain of Sodium channel protein type 2 subunit alpha (Q99250 whole entry): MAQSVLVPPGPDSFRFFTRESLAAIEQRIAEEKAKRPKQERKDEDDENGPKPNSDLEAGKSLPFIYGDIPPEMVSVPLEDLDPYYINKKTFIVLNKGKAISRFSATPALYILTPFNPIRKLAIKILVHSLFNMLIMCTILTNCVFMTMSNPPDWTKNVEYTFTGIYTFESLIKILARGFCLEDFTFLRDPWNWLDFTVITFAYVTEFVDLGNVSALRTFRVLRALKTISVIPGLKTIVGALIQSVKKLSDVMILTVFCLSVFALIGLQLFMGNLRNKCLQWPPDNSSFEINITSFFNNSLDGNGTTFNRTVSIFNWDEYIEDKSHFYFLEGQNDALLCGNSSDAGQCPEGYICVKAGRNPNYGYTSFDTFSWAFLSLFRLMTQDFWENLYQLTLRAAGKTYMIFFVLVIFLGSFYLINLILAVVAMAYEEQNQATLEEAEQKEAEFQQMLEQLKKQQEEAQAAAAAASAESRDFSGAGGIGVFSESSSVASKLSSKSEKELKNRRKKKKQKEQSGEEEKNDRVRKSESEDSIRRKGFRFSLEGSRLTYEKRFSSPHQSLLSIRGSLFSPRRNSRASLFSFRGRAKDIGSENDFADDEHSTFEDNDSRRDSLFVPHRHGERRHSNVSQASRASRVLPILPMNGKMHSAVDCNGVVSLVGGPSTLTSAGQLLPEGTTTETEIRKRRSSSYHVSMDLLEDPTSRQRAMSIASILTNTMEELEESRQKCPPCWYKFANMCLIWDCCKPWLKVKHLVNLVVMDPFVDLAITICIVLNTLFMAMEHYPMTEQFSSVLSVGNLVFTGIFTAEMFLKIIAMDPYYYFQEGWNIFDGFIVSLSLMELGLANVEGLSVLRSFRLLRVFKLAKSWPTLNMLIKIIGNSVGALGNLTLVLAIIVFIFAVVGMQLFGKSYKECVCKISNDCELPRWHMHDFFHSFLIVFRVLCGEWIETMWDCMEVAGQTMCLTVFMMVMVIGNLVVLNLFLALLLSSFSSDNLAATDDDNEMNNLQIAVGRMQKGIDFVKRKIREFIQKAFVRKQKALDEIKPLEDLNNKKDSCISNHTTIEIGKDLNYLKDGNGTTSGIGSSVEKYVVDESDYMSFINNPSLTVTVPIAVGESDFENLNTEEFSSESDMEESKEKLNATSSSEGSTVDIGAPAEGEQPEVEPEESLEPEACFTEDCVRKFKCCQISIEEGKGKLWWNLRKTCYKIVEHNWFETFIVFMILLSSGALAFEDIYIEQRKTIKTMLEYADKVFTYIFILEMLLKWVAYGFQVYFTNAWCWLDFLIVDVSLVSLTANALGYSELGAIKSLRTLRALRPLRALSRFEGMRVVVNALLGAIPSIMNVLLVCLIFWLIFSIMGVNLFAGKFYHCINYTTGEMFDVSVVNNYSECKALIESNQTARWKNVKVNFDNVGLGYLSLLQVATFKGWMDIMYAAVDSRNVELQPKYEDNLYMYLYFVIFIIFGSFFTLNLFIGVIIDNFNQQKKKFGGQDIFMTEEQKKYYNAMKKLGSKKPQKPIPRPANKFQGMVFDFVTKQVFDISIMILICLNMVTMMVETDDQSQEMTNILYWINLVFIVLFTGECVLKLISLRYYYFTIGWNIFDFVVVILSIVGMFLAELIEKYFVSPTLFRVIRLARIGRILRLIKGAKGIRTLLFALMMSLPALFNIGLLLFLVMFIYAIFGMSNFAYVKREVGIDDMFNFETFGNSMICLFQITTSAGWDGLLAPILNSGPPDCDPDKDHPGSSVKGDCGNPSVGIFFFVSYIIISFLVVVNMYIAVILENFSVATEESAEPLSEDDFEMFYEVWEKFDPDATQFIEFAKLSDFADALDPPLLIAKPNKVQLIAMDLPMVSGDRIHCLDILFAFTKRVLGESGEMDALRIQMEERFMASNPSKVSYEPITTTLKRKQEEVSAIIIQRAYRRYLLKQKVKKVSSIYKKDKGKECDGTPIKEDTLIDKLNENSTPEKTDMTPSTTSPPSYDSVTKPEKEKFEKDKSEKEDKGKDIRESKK
Summary of the method: (§4)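 HEK293 cells stably expressing recombinant human sodium channels, grown in high-glucose DMEM, 10% FBS, 2 mM sodium pyruvate, G418. Holding pre-pulse set at midpoint of steady-state inactivation for each subtype.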

[9] = target: Sodium channel protein type 5 subunit alpha (Homo sapiens, UniProt Q14524); assay: Inhibition of human recombinant Nav1.5 channel expressed in HEK293 cells by whole cell voltage clamp technique; type: cell-based; summary of the method: as §4
Chain of Sodium channel protein type 5 subunit alpha (Q14524 whole entry): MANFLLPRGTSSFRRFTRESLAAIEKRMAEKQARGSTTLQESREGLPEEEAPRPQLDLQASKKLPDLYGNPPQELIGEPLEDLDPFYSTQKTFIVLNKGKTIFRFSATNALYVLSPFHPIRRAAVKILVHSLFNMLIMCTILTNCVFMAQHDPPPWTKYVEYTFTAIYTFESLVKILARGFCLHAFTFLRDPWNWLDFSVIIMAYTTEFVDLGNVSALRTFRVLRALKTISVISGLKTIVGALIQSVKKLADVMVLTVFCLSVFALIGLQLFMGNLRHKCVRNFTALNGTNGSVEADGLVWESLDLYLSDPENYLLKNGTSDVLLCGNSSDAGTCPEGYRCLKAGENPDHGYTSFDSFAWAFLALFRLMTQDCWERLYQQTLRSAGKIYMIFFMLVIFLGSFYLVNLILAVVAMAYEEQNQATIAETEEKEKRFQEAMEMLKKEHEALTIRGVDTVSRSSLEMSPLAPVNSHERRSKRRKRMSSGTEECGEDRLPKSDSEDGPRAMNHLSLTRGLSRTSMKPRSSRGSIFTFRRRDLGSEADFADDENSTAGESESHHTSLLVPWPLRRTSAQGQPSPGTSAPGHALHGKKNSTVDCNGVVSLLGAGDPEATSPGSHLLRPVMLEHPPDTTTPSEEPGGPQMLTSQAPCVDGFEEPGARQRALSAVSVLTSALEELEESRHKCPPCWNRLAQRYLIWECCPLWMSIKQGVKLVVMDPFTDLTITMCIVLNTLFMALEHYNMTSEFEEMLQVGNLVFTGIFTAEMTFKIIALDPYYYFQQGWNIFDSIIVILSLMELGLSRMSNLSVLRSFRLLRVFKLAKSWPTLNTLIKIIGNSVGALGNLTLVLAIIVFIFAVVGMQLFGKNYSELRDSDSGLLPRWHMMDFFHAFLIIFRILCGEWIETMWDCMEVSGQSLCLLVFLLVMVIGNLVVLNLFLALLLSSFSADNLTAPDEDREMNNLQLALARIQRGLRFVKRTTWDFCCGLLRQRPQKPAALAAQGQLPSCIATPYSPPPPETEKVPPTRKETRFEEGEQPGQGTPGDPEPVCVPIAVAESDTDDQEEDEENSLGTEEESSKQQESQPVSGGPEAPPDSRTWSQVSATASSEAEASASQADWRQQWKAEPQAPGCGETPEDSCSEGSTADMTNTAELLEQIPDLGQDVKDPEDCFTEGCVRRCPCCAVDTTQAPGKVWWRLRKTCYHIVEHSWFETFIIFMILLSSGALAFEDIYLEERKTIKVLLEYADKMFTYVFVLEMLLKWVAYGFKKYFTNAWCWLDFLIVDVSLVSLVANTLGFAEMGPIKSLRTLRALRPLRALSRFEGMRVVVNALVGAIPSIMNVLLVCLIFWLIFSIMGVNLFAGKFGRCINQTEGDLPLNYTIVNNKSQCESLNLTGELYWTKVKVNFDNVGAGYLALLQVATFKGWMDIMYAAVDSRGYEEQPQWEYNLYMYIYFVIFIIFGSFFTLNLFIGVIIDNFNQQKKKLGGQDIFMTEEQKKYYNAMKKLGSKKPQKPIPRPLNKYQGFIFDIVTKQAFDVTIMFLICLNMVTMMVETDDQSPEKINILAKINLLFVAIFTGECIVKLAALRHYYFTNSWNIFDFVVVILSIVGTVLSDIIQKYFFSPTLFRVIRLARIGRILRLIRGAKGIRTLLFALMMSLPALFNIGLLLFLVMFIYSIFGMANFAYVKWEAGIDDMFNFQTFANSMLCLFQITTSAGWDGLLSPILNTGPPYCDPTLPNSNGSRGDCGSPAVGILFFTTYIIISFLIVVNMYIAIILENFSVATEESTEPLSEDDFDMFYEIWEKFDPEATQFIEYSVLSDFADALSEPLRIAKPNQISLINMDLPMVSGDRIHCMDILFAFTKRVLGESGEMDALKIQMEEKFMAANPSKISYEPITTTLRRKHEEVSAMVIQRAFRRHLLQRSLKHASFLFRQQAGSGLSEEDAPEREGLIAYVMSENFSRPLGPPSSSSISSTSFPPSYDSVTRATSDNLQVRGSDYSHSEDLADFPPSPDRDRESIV

Rattus norvegicus [10] = assay: Analgesic activity in po dosed Sprague-Dawley rat by rotarod test; type: functional
Summary of the method: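 Accelerating rotorod: after 30-min acclimation, rats placed on 9-cm rod ramping 0–20 rpm over 60 s; latency to fall recorded, maximum 60 s; three training sessions per rat. Groups of at least six rats; mean ± SEM.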

[11] = target: 5-hydroxytryptamine receptor 1B (Homo sapiens) (UniProt P28222); assay: Binding affinity to 5HT1B receptor at 10 uM
Chain of 5-hydroxytryptamine receptor 1B (Homo sapiens) (P28222 whole entry): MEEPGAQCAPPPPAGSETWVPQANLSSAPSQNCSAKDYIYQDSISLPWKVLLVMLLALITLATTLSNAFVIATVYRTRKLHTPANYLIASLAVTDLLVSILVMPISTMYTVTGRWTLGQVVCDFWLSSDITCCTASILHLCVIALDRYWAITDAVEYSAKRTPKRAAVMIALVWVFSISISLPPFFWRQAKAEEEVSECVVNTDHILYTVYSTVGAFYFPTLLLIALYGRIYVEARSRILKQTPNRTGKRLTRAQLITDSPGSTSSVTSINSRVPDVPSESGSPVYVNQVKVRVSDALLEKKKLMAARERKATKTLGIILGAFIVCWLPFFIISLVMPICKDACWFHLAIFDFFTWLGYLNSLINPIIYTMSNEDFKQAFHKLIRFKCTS

[12] = Volume of distribution at steady state in Sprague-Dawley rat at 10 mg/kg; type: ADME, organism-based; design: dose 10 mg/kg; settings: in vivo, read-out: Vdss; summary of the method: as §3
[13] = Ratio of drug level in brain to plasma in Sprague-Dawley rat; type: ADME; settings: for Kp: Sprague-Dawley, brain and plasma
[14] = target: T2, 5-hydroxytryptamine receptor 1A (Homo sapiens) (UniProt P08908); assay: Binding affinity to 5HT1A receptor at 10 uM
T2 sequence (whole entry): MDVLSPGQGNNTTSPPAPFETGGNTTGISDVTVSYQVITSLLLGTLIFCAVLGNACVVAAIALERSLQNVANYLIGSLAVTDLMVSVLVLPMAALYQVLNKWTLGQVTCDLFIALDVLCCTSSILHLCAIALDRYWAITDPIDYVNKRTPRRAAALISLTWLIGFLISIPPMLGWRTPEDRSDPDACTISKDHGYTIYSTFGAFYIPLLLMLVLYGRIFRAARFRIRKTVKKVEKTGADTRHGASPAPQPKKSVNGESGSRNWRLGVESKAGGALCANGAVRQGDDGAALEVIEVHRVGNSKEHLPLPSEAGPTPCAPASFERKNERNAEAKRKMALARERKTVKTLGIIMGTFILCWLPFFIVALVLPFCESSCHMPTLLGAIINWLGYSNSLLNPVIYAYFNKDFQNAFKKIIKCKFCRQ

[15] = target: Sodium channel protein type 10 subunit alpha (Rattus norvegicus, UniProt Q62968); assay: Blockade of Nav1.8 channel in rat dorsal root ganglion neurons assessed as inhibition of TTX-R current by whole cell patch clamp technique; type: tissue-based; summary of the method: as §2
[16] = Cmax in Sprague-Dawley rat at 10 mg/kg, po; type: ADME, organism-based; design: dose 10 mg/kg, route oral; settings: in vivo; summary of the method: as §3
Rattus norvegicus [17] = assay: Effect on locomotor activity in po dosed Sprague-Dawley rat; type: functional
Summary of the method: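 Open-field locomotor activity recorded with photobeam activity monitors during the light cycle; groups of at least six rats, mean ± SEM.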

Rattus norvegicus [18] = assay: Analgesic activity in po dosed Sprague-Dawley rat assessed as attenuation of mechanical allodynia in chung model of neuropathic pain; type: functional
[19] = Oral bioavailability in Sprague-Dawley rat at 10 mg/kg; type: ADME, organism-based; settings: in vivo; summary of the method: as §3
[20] = target: Sodium channel protein type 10 subunit alpha (Rattus norvegicus) (UniProt Q62968); assay: Blockade of Nav1.8 channel in rat dorsal root ganglion neurons assessed as inhibition of TTX-R current at 1 uM by whole cell patch clamp technique; type: tissue-based; summary of the method: as §2
[21] = target: Sodium channel protein type 10 subunit alpha (Rattus norvegicus) (UniProt Q62968); assay: Blockade of Nav1.8 channel in rat dorsal root ganglion neurons assessed as inhibition of TTX-R current at 0.1 uM by whole cell patch clamp technique; type: tissue-based; summary of the method: as §2
[22] = target: Sodium channel protein type 10 subunit alpha (Rattus norvegicus) (UniProt Q62968); assay: Blockade of Nav1.8 channel in rat dorsal root ganglion neurons assessed as inhibition of TTX-R current at 3 uM by whole cell patch clamp technique; type: tissue-based; summary of the method: as §2
[23] = target: T1, Sodium channel protein type 10 subunit alpha; assay: Inhibition of human recombinant Nav1.8 channel expressed in HEK293 cells at 1 uM by whole cell voltage clamp technique; type: cell-based; summary of the method: as §1
[24] = target: Sodium channel protein type 10 subunit alpha (Rattus norvegicus) (UniProt Q62968); assay: Blockade of Nav1.8 channel in rat dorsal root ganglion neurons assessed as inhibition of TTX-R current at 10 uM by whole cell patch clamp technique; type: tissue-based; summary of the method: as §2
[25] = target: T1, Sodium channel protein type 10 subunit alpha; assay: Inhibition of human recombinant Nav1.8 channel expressed in HEK293 cells at 0.03 uM by whole cell voltage clamp technique; type: cell-based; summary of the method: as §1
Rattus norvegicus [26] = assay: Effect on locomotor activity in ip dosed Sprague-Dawley rat
Rattus norvegicus [27] = assay: Analgesic activity in ip dosed Sprague-Dawley rat by rotarod test
Rattus norvegicus [28] = assay: Analgesic activity in ip dosed Sprague-Dawley rat assessed as attenuation of mechanical allodynia in chung model of neuropathic pain

C[C@@H](NC(=O)c1ccc(-c2ccc(Cl)cc2)o1)C(=O)N1CCN(CCCOc2ccc(C(=O)C3CC3)cc2)CC1
IC50 [1]: 1000 nM

O=C(c1ccc(-c2ccc(OC(F)(F)F)cc2)o1)N1CCN(C2CCCCC2)CC1
inhibition [2]: 89%
inhibition [3]: 42%

CN(C)CC(C)(C)CNC(=O)c1ccc(-c2ccc(Cl)cc2)o1
IC50 [4]: 2400 nM
inhibition [5]: 65%

O=C(c1ccc(-c2ccc(Cl)cc2)o1)N1CCNCC1
clearance [6]: 350 mL/min/kg
ED50 (Rattus norvegicus [7]): > 300 µmol/kg
inhibition [2]: 55%
IC50 [8]: 1100 nM
IC50 [9]: 4600 nM
IC50 [1]: 280 nM
ED50 (Rattus norvegicus [10]): > 300 µmol/kg
IC50 [4]: 2900 nM
Activity [11]: 86%
Vd [12]: 24 L/kg
Kp [13]: 9
inhibition [5]: 41%
Activity [14]: 60%
IC50 [15]: 430 nM
Cmax [16]: 130 ng/mL
ED50 (Rattus norvegicus [17]): > 300 µmol/kg
ED50 (Rattus norvegicus [18]): 24 µmol/kg
bioavailability [19]: 42%

CN1CCN(C(=O)c2ccc(-c3ccc(Oc4ccccc4)cc3)o2)CC1
inhibition [2]: 87%
inhibition [3]: 35%
inhibition [20]: 90%
inhibition [21]: 55%

O=C(c1ccc(-c2ccc(Cl)cc2)o1)N1CCN(C2CCCCC2)CC1
clearance [6]: 45 mL/min/kg
ED50 (Rattus norvegicus [7]): > 300 µmol/kg
inhibition [2]: 58%
IC50 [8]: 350 nM
IC50 [9]: 2300 nM
IC50 [1]: 300 nM
ED50 (Rattus norvegicus [10]): > 300 µmol/kg
IC50 [4]: 1000 nM
Vd [12]: 7.8 L/kg
Kp [13]: 9
inhibition [5]: 50%
IC50 [15]: 390 nM
Cmax [16]: 470 ng/mL
ED50 (Rattus norvegicus [17]): > 300 µmol/kg
ED50 (Rattus norvegicus [18]): 37 µmol/kg
bioavailability [19]: 48%

CN1CCN(C(=O)c2ccc(-c3ccc(Cl)cc3)o2)CC1
inhibition [22]: 31%
IC50 [4]: 9900 nM

O=C(c1ccc(-c2cccc(Cl)c2)o1)N1CCN(C2CCCCC2)CC1
inhibition [3]: 22%
inhibition [23]: 80%

CN1CCN(C(=O)c2ccc(-c3ccc(C(C)(C)C)cc3)o2)CC1
inhibition [2]: 32%
inhibition [20]: 55%

O=C(c1ccc(-c2ccc(Cl)cc2)o1)N1CCOCC1
IC50 [4]: 32000 nM

CC(C)(C)c1ccc(-c2ccc(C(=O)N3CCNCC3)o2)cc1
inhibition [24]: 86%
inhibition [3]: 44%
inhibition [23]: 85%

CN(C)c1ccc(-c2ccc(C(=O)N3CCN(C4CCCCC4)CC3)o2)cc1
inhibition [23]: 65%

O=C(c1ccc(-c2ccc(Oc3ccccc3)cc2)o1)N1CCNCC1
inhibition [3]: 39%
inhibition [20]: 56%
inhibition [23]: 93%

O=C(NCCN1CCCCC1)c1ccc(-c2ccc(Cl)cc2)o1
inhibition [3]: 29%
IC50 [4]: 900 nM
inhibition [5]: 59%

O=C(NCCCN1CCCCC1)c1ccc(-c2ccc(Cl)cc2)o1
IC50 [4]: 1600 nM
inhibition [5]: 52%

O=C(c1ccc(-c2ccc(Oc3ccccc3)cc2)o1)N1CCN(C2CCCCC2)CC1
inhibition [2]: 93%
inhibition [25]: 68%
inhibition [20]: 67%

Cc1cccc(C)c1OCC(C)N (centres undefined) [MEXILETINE]
ED50 (Rattus norvegicus [26]): 45 µmol/kg
ED50 (Rattus norvegicus [27]): > 140 µmol/kg
IC50 [8]: 2900 nM
IC50 [1]: 56000 nM
Kp [13]: 1.4
ED50 (Rattus norvegicus [28]): 102 µmol/kg
IC50 [15]: 31000 nM

O=C(c1ccc(-c2ccc(Cl)cc2)o1)N1CCN(c2cccc(C(F)(F)F)c2)CC1
IC50 [4]: 14000 nM

CN1CCC(NC(=O)c2ccc(-c3ccc(Cl)cc3)o2)CC1
IC50 [4]: 1900 nM
inhibition [5]: 51%

Nc1nnc(-c2cccc(Cl)c2Cl)c(N)n1 [LAMOTRIGINE]
clearance [6]: 1 mL/min/kg
ED50 (Rattus norvegicus [7]): > 390 µmol/kg
IC50 [8]: 10000 nM
IC50 [9]: 62000 nM
IC50 [1]: 96000 nM
ED50 (Rattus norvegicus [10]): > 390 µmol/kg
Vd [12]: 0.98 L/kg
Ratio ([13]; brain): 26
IC50 [15]: 25000 nM
Cmax [16]: 3500 ng/mL
ED50 (Rattus norvegicus [17]): > 390 µmol/kg
ED50 (Rattus norvegicus [18]): 47 µmol/kg
bioavailability [19]: 79%

O=C(c1ccc(-c2ccc(Cl)cc2Cl)o1)N1CCN(C2CCCCC2)CC1
inhibition [2]: 12%

— ChEMBL document CHEMBL1150418, “Discovery of potent furan piperazine sodium channel blockers for treatment of neuropathic pain” (Bioorg Med Chem, 2008)
